In ChEMBL document CHEMBL1140653, “Cytostatic activity of novel 4'-aminochalcone-based imides” (Bioorg Med Chem Lett, 2007):

Assays:
[1] = Cytotoxicity against human Molt4/C8 cells; format: functional, cell-based; conditions: MOLT-4
[2] = test system: L1210; test: Cytotoxicity against mouse L1210 cells; format: functional, cell-based
[3] = test system: CCRF-CEM; test: Cytotoxicity against human CEM cells; format: functional, cell-based
[4] = test system: Mus musculus; test: Neurotoxicity in mouse at 300 mg/kg, ip after 4 hrs by rotating rod method; format: toxicity, organism-based; set-up: dose 300 mg/kg, route intraperitoneal; conditions: in vivo
How it was run: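 Intraperitoneal dosing in mice at 30, 100 and 300 mg/kg. Neurological deficit was scored by the rotating rod procedure at 0.5 and 4 h, with observation for other pathological signs. Results were recorded as animals showing neurotoxicity over total animals at each dose.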

[5] = test system: Mus musculus; test: Mortality in mouse at 300 mg/kg, ip after 4 hrs; format: ADME, organism-based; set-up: dose 300 mg/kg, route intraperitoneal; conditions: in vivo
How it was run: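 Mice dosed intraperitoneally at 30, 100 and 300 mg/kg; animals observed for death at 0.5 and 4 h after injection as part of a short-term toxicity screen.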

Structure (SMILES): O=C(/C=C/c1ccccc1)c1ccc(N2C(=O)C=CC2=O)cc1
- IC50 [1]: 9.5 µM
- IC50 [2]: 8.6 µM
- IC50 [3]: 9.8 µM

Structure (SMILES): O=C(/C=C/c1ccc(Cl)c(Cl)c1)c1ccc(N2C(=O)C=CC2=O)cc1
- IC50 [1]: 8.8 µM
- IC50 [2]: 6.5 µM
- IC50 [3]: 7.7 µM

Structure (SMILES): O=C(/C=C/c1ccc2c(c1)OCO2)c1ccc(N2C(=O)C=CC2=O)cc1
- IC50 [1]: 214 µM
- IC50 [2]: 160 µM
- IC50 [3]: 258 µM

Structure (SMILES): Cc1ccc(/C=C/C(=O)c2ccc(N3C(=O)C=CC3=O)cc2)cc1
- IC50 [1]: 2.4 µM
- IC50 [2]: 1.5 µM
- IC50 [3]: 4.1 µM

Structure (SMILES): COc1ccc(/C=C/C(=O)c2ccc(N3C(=O)C=CC3=O)cc2)cc1OC
- IC50 [1]: 202 µM
- IC50 [2]: 157 µM
- IC50 [3]: 220 µM

Structure (SMILES): COc1ccc(/C=C/C(=O)c2ccc(N3C(=O)C=CC3=O)cc2)cc1
- Activity [4]: Non-toxic
- IC50 [1]: 7.9 µM
- IC50 [2]: 9.8 µM
- IC50 [3]: 8.4 µM

Structure (SMILES): O=C(/C=C/c1ccc([N+](=O)[O-])cc1)c1ccc(N2C(=O)C=CC2=O)cc1
- IC50 [1]: > 500 µM
- IC50 [2]: > 500 µM
- IC50 [3]: > 500 µM

Structure (SMILES): O=C(/C=C/c1ccc(Cl)cc1)c1ccc(N2C(=O)C=CC2=O)cc1
- IC50 [1]: 7.5 µM
- IC50 [2]: 7.3 µM
- IC50 [3]: 7.5 µM

Structure (SMILES): O=C(O)c1ccc(/C=C/C(=O)c2ccc(N3C(=O)C=CC3=O)cc2)cc1
- Activity [5]: Toxic
- Activity [4]: Toxic
- IC50 [1]: 178 µM
- IC50 [2]: 135 µM
- IC50 [3]: 133 µM
